{"source": "paper PMC3730172", "about": "(Scientific Reports, 2013)", "key": {"PPM1A [1]": {"biological_target": "T1, PPM1A (Homo sapiens, UniProt P35813)", "T1 sequence (P35813 1-382)": "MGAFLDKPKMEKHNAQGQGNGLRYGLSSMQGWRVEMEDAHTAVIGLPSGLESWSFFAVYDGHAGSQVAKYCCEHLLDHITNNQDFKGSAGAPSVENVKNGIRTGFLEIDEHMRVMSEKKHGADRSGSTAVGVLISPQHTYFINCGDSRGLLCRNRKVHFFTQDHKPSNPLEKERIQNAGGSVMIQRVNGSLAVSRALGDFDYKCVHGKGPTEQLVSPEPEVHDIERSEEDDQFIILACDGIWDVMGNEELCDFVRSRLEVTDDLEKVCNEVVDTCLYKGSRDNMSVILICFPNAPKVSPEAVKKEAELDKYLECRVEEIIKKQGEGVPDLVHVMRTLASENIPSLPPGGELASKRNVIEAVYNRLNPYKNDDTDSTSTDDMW", "assay": "PPM1A-catalyzed pNPP hydrolysis, metal ion activation and inhibition", "format": "biochemical", "conditions": "PPM1A wild type, Mn^2+ as variable substrate, pH 8.0, 25°C", "outline": "(§1)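 Recombinant N-terminal His-tagged human wild-type enzyme in pNPP buffer (0.05 M Tris/0.05 M Bis-Tris/0.1 M acetate), pH 8.0, 25°C. Metal activation: Mn2+ varied 1 to 100 mM with saturating pNPP (10-40 mM), EDTA stop, 405 nm, Michaelis-Menten fit. Inhibition: pNPP fixed at 20 mM, Mn2+ varied, Cd2+ at 0, 0.25, 0.5 and 1.0 µM; double-reciprocal analysis.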"}, "PC12 cells": {"system": "PC12 cells", "assay": "Apoptosis assay in PC12 cells", "format": "cell-based", "conditions": "1.5 or 2.5 μM Cd^2+, 24 h"}, "PHLPP2 catalytic domain": {"biological_target": "T2, PHLPP2 catalytic domain (Homo sapiens, UniProt Q6ZVD8)", "T2 sequence (Q6ZVD8 784-1033)": "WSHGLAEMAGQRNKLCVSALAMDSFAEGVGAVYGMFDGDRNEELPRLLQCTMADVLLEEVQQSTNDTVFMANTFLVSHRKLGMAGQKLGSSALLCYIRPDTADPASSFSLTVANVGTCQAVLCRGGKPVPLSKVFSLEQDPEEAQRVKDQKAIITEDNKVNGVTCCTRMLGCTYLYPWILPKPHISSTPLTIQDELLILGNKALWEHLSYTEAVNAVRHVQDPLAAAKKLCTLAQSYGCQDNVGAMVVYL", "assay": "Cadmium inhibition assay of PHLPP2 catalytic domain", "format": "biochemical", "conditions": "pNPP, pH 8.0, 25°C", "outline": "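His-tagged human PHLPP2 catalytic domain (residues 784-1033) expressed from pET-30a; pNPP hydrolysis in 0.05 M Tris, 0.05 M Bis-Tris, 0.1 M acetate, pH 8.0, 25°C, stopped with 0.5 M EDTA pH 10.0; p-nitrophenol at 405 nm.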"}, "[2]": {"system": "PPM1A D239K-regulated P38 and JNK-1 phosphorylation in HEK293 cells", "format": "cell-based, human", "conditions": "HEK293, PPM1A D239K overexpression, 1.5 μM Cd^2+", "outline": "(§2)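 Transfected HEK293 (Flag-tagged wild-type PPM1A, D239K mutant, or control vector) starved 12 h at 36 h post-transfection, then exposed to 1.5 µM CdCl2 or none for 6 h before sorbitol (0.4 M, 20 min, 37°C). Phospho-P38 and phospho-JNK by immunoblotting of cleared lysates (equal protein, BCA); data from ≥3 experiments.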"}, "PPM1G [3]": {"biological_target": "T3, PPM1G (Homo sapiens, UniProt O15355)", "T3 sequence (O15355 1-546)": "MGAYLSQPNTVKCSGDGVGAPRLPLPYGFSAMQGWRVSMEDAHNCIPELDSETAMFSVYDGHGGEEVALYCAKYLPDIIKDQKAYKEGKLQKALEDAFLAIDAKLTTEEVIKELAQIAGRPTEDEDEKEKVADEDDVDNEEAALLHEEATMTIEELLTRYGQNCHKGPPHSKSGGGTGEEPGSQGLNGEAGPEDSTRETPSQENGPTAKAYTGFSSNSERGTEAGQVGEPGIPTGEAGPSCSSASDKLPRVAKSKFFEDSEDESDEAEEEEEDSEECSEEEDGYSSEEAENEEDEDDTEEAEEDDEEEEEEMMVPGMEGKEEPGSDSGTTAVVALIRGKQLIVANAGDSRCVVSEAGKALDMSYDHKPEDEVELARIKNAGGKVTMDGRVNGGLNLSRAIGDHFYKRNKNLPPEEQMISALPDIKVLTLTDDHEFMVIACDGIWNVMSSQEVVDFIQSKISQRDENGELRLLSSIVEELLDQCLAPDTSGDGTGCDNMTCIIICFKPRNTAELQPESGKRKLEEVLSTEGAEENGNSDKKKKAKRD", "assay": "Dephosphorylation of pp-ERK2 protein by PPM1G in vitro", "format": "biochemical", "conditions": "1.5 μM Cd^2+, 1 mM Mn^2+, pH 8.0, 37°C", "outline": "(§3)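 Recombinant doubly phosphorylated ERK2 as substrate in 0.05 M Tris/0.05 M Bis-Tris/0.1 M acetate, pH 8.0, 37°C, 1 mM Mn2+, with or without 1.5 µM Cd2+; reactions started by adding phosphatase, stopped by boiling in SDS buffer (100°C, 10 min); phospho-ERK (pT/pY) by Western blot; triplicate, mean ± standard error.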"}, "[4]": {"system": "PPM1A-regulated P38 and JNK-1 phosphorylation in HEK293 cells", "format": "cell-based, human", "conditions": "HEK293, PPM1A overexpression, 1.5 μM CdCl2 6 h, sorbitol 0.4 M 20 min", "outline": "as §2"}, "[5]": {"system": "PC12 cells overexpressing PPM1A D239K", "assay": "Apoptosis assay in PC12 cells overexpressing PPM1A D239K", "format": "cell-based", "conditions": "overexpression of Cd^2+ insensitive mutant D239K; 1.5 and 2.5 μM, 24 h"}, "PPM1G [6]": {"biological_target": "T3, PPM1G", "assay": "PPM1G-catalyzed hydrolysis of pp-ERK and pp-P38 phospho-peptides", "format": "biochemical", "conditions": "pp-ERK and pp-P38 phospho-peptide substrates"}, "PPM1A [7]": {"biological_target": "T1, PPM1A", "assay": "PPM1A-catalyzed hydrolysis of pp-ERK and pp-P38 phospho-peptides", "format": "biochemical", "conditions": "pp-ERK and pp-P38 phospho-peptide substrates"}, "PPM1A D239K": {"biological_target": "T4, PPM1A D239K (Homo sapiens, UniProt P35813, D239K)", "T4 sequence (P35813 1-382 D239K)": "T1 sequence (P35813 1-382) with D239K", "assay": "Dephosphorylation of pp-ERK2 protein by PPM1A D239K in vitro", "format": "biochemical", "conditions": "1.5 μM Cd^2+", "outline": "as §3"}, "PP2A": {"biological_target": "PP2A (Homo sapiens, UniProt P67775)", "sequence (P67775 whole entry)": "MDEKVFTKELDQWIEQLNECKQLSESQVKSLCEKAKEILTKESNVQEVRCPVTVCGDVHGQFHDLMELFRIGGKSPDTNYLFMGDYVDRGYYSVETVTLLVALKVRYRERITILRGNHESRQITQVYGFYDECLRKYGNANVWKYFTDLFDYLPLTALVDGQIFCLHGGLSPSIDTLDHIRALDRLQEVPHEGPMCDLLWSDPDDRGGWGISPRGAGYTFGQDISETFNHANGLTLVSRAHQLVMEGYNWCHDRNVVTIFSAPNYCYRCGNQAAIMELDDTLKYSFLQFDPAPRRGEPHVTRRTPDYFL", "sequence (P30153 2-589 partner limits assumed)": "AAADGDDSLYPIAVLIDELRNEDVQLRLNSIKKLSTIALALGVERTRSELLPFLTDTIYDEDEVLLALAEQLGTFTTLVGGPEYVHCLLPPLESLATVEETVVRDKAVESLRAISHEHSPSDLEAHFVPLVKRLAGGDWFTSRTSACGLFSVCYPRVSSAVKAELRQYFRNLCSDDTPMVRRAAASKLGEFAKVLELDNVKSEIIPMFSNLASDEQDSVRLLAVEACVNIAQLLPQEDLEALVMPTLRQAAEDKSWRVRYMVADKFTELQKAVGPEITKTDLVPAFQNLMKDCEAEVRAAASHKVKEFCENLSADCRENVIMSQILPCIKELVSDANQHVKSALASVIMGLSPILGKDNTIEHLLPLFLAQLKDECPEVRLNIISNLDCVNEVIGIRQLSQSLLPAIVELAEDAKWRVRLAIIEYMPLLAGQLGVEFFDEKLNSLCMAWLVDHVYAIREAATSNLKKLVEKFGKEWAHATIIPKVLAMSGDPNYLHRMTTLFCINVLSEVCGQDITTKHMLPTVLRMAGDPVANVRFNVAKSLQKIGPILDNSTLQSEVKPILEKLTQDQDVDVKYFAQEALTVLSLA", "assay": "Cadmium inhibition assay of PP2A", "format": "biochemical", "conditions": "pNPP, pH 8.0, 25°C", "outline": "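Commercial PP2A assayed on pNPP in 0.05 M Tris/0.05 M Bis-Tris/0.1 M acetate at pH 8.0 and 25°C; EDTA (0.5 M, pH 10.0) stop; p-nitrophenol at 405 nm.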"}, "[8]": {"system": "PPM1A-regulated ERK phosphorylation in HEK293 cells", "assay": "EGF-stimulated ERK phosphorylation in PPM1A-overexpressing HEK293 cells", "format": "cell-based, human", "conditions": "HEK293, PPM1A overexpression, 1.5 μM Cd^2+, EGF 5 ng/ml 5 min", "outline": "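HEK293 in DMEM (25 mM glucose, 10% FBS, penicillin/streptomycin), 37°C, 5% CO2, transiently transfected with Flag-tagged phosphatase or control vector. 36 h post-transfection, serum-starved 12 h, 1.5 µM CdCl2 or none for 6 h, then EGF 5 ng/ml, 5 min, 37°C. Lysates immunoblotted for phospho-ERK or phospho-AKT Ser473; actin loading control; ≥3 experiments.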"}, "PPM1G [9]": {"biological_target": "T3, PPM1G", "assay": "PPM1G-catalyzed pNPP hydrolysis, metal ion activation and inhibition", "format": "biochemical", "conditions": "PPM1G wild type, Mn^2+ as variable substrate, pH 8.0, 25°C", "outline": "as §1"}, "HEK293 cells": {"system": "HEK293 cells", "assay": "Cell cycle assay in PPM1A-overexpressing HEK293 cells", "format": "cell-based, human", "conditions": "HEK293, PPM1A overexpression, 1.5 μM Cd^2+, 24 h", "outline": "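HEK293 transfected with Flag-PPM1A, serum-starved 12 h (36 h post-transfection), given 1.5 µM CdCl2 for 24 h with cycling restarted by 10% FBS medium. Cells fixed in 75% ethanol at 4°C overnight, resuspended in PBS with 0.1% NaN3, stained with propidium iodide (50 µg/ml); DNA content by flow cytometry, G2/M percentage; ≥3 repeats.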"}, "PPM1A [10]": {"biological_target": "T1, PPM1A", "assay": "Dephosphorylation of pp-ERK2 protein by PPM1A in vitro", "format": "biochemical", "conditions": "1.5 μM Cd^2+, 1 mM Mn^2+, pH 8.0, 37°C, wild-type PPM1A", "outline": "as §3"}, "PPM1A D282A": {"biological_target": "T5, PPM1A D282A (Homo sapiens, UniProt P35813, D282A)", "T5 sequence (P35813 1-382 D282A)": "T1 sequence (P35813 1-382) with D282A", "assay": "Dephosphorylation of pp-ERK2 protein by PPM1A D282A in vitro", "format": "biochemical", "conditions": "1.5 μM Cd^2+", "outline": "as §3"}, "[11]": {"biological_target": "T6, striatum-enriched phosphatase (STEP) (Homo sapiens, UniProt P54829)", "T6 sequence (P54829 1-565)": "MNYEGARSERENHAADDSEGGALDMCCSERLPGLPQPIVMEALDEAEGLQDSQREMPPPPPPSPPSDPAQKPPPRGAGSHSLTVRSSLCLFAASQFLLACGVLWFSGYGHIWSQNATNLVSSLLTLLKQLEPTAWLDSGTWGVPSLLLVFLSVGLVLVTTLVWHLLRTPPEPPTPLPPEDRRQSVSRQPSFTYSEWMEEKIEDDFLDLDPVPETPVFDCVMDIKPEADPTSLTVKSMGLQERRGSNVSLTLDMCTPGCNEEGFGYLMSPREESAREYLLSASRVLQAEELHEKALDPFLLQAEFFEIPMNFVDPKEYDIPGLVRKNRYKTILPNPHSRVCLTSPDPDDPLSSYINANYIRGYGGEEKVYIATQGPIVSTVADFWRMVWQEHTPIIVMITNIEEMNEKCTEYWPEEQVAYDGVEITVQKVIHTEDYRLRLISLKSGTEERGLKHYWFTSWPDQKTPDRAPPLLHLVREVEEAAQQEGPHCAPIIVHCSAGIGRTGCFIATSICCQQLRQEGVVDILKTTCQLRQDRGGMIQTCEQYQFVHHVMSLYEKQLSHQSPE", "assay": "Dephosphorylation of pp-ERK2 protein by STEP in vitro", "format": "biochemical", "conditions": "1.5 μM Cd^2+, pH 8.0, 37°C"}}, "note": "Where a chain is given by its changes, count along the chain named. “And” between values parts separate entries of the source, which are not always exact repeats. Equal entries are not always repeated.", "data": [{"smiles": "[Cd+2]", "note": "[Cd^2+, cadmium]", "values": [{"measurement": "Ki", "setting": "PPM1A [1]", "value": "< 1 µM and ~1 µM"}, {"measurement": "PC12 cell apoptosis", "setting": "PC12 cells", "value": "induced"}, {"measurement": "IC50", "setting": "PHLPP2 catalytic domain", "value": 3000, "unit": "µM"}, {"measurement": "effect on D239K block of sorbitol-induced P38 and JNK-1 phosphorylation", "setting": "[2]", "value": "much weaker effects"}, {"measurement": "effect on dephosphorylation of phospho-ERK", "setting": "PPM1G [3]", "value": "substantially blocked"}, {"measurement": "effect on PPM1A block of sorbitol-induced P38 and JNK-1 phosphorylation", "setting": "[4]", "value": "drastically reversed"}, {"measurement": "PC12 cell apoptosis", "setting": "[5]", "value": "did not promote"}, {"measurement": "IC50", "setting": "PPM1G [6]", "value": "low micromolar range"}, {"measurement": "IC50", "setting": "PPM1A [7]", "value": "low micromolar range"}, {"measurement": "effect on dephosphorylation of phospho-ERK", "setting": "PPM1A D239K", "value": "minimally affected"}, {"measurement": "IC50", "setting": "PP2A", "value": 130, "unit": "µM"}, {"measurement": "effect on PPM1A reduction of EGF-induced ERK phosphorylation", "setting": "[8]", "value": "reversed"}, {"measurement": "Ki", "setting": "PPM1G [9]", "value": "< 1 µM and ~1 µM"}, {"measurement": "effect on PPM1A-induced increase in proportion of cells in G2/M", "setting": "HEK293 cells", "value": "greatly reversed"}, {"measurement": "effect on dephosphorylation of phospho-ERK", "setting": "PPM1A [10]", "value": "substantially blocked"}, {"measurement": "effect on dephosphorylation of phospho-ERK", "setting": "PPM1A D282A", "value": "minimally affected"}, {"measurement": "effect on dephosphorylation of phospho-ERK", "setting": "[11]", "value": "no effect"}]}]}
